HKDC1 inhibitor: HKDC1 hexokinase inhibitors, primary screen, biochemical, fluorescence, uHTS | Q2TB90 | recombinant HKDC1, G6PDH/diaphorase resazurin coupled fluorescence | inhibition, % at 20 µM | 340,000 tested, 0.16% active;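 active means inhibition above about 35% when tested at 20 µM, limit read from the data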;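 further: plate controls were DMSO wells with enzyme for no effect and DMSO wells lacking enzyme for full effect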
Target sequence (Q2TB90 whole entry, looked up): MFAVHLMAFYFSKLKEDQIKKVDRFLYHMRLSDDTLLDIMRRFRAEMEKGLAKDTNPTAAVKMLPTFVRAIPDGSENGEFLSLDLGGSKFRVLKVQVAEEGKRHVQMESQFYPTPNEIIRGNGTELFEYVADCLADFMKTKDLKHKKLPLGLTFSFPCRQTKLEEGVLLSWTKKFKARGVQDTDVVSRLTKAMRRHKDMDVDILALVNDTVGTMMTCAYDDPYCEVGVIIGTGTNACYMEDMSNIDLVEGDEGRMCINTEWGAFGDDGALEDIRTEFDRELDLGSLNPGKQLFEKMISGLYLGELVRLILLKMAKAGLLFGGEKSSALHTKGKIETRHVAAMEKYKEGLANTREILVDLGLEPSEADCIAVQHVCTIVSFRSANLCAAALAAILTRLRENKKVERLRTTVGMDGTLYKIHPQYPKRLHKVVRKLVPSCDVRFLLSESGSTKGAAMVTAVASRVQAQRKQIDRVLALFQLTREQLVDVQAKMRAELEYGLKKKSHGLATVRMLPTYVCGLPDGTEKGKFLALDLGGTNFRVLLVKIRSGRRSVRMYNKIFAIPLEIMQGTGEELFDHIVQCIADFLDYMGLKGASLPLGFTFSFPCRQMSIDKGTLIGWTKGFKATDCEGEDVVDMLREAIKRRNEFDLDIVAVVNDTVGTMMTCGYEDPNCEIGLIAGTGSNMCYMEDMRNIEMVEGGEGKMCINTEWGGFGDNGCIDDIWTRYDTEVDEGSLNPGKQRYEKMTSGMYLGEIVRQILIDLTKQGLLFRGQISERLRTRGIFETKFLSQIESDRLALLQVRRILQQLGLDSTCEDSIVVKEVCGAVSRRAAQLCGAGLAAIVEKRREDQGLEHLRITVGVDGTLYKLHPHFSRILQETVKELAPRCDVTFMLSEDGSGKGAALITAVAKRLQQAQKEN
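Material: recombinant HKDC1 hexokinase; Amount: HKDC1 at 5 µg/mL; Medium: Tris pH 8.0 buffer with MgCl2, Tween-20, BSA, BME; Schedule: 90 min reaction incubation at room temperature, dark; Technique: coupled resazurin fluorescence, excitation 525 nm, emission 613 nm.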
G6PDH counter: L. mesenteroides G6PDH inhibitors, counter-screen for G6PDH-coupled screening assays, biochemical, Leuconostoc mesenteroides enzyme. Purified L. mesenteroides G6PDH, diaphorase/resazurin coupled fluorescence, 45 min. glucose-6-phosphate dehydrogenase [Leuconostoc mesenteroides]. 200,000 tested, 0.12% active. inhibition, % at 5 µM. AID 1020, 2008; in the data active means inhibition above about 50%
PfG6PD inh: PfG6PD enzyme inhibitors, primary screen, biochemical, fluorescence intensity, uHTS. glucose-6-phosphate dehydrogenase-6-phosphogluconolactonase (Plasmodium falciparum 3D7). PfGluPho enzyme, NADPH resazurin-diaphorase fluorescence. inhibition, % at 20 µM. 350,000 tested, 0.78% active. AID 504690, 2011;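 active means inhibition reaching at least a set limit at 20 µM in the primary screen, cut at about 59% in these data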;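 further: 0% = DMSO wells with substrate and 100% = DMSO wells lacking glucose-6-phosphate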
Diaph inh CS: diaphorase inhibitors and chemical oxidizers, primary screen, counter-screen for diaphorase-coupled primary assays, biochemical, uHTS, resorufin fluorescence; diaphorase resazurin-to-resorufin fluorescence, NADH, 16 min; bacterial (C. kluyveri) enzyme, not human; inhibition, % at 20 µM; 190,000 tested, 0.69% active; AID 1217, 2008;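 active means primary screen inhibition at 20 µM above a set limit, cut at about 50% in these data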;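 further: plate controls were DMSO with full reaction for no effect and wells lacking NADH for full effect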
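Test system: diaphorase enzyme from Clostridium kluyveri; amount: diaphorase at 0.14 U/mL in enzyme working solution; detection: fluorescence of resorufin formed from resazurin, Ex 544/Em 590 nm; times: reaction incubation of 16 min at room temperature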
PfG6PD confirm: PfG6PD inhibitors, hit retest, confirmation, biochemical, fluorescence intensity, single concentration; shares compounds with PfG6PD inh; recombinant PfGluPho, NADPH-diaphorase-resazurin fluorescence; inhibition, % at 20 µM; 2,400 tested, 34% active; AID 504753, 2011;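 active means inhibition of at least 50% at 20 µM in any single replicate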;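 further: 0% = DMSO with substrate and 100% = DMSO lacking glucose-6-phosphate substrate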
Diaph ctr 10uM: diaphorase inhibitors and chemical oxidizers, confirmation, counter-screen for P. falciparum G6PD inhibitor project, biochemical, fluorescence intensity, 10 µM NADPH | shares compounds with PfG6PD inh | diaphorase-coupled resazurin reduction, NADPH 10 uM | inhibition, % at 20 µM | 820 tested, 39% active | AID 504862, 2011;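 active means average inhibition reaching 50% or more with the compound at 20 µM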;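 further: resorufin red fluorescence formed as diaphorase reduces resazurin using NADPH; 0% = DMSO with enzyme and 100% = DMSO without enzyme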
Diaph ctr 30uM: diaphorase inhibitors and chemical oxidizers, confirmation, counter-screen for P. falciparum G6PD inhibitor project, biochemical, fluorescence intensity, 30 µM NADPH; shares compounds with PfG6PD inh; Diaphorase/resazurin coupled assay, resorufin fluorescence; inhibition, % at 20 µM; 820 tested, 29% active; AID 504863, 2011;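 active means inhibition averaging 50% or more, tested at 20 µM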;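 further: 0% = DMSO with enzyme and 100% = DMSO wells lacking diaphorase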
Starred values were filed as active, the others as inactive; x = not tested or not shown. Hits are enriched below; roughly 1.3% of the tested compounds scored in any of these assays.

SMILES	HKDC1 inhibitor	G6PDH counter	PfG6PD inh	Diaph inh CS	PfG6PD confirm	others
COC(=O)Cc1ccc(OC(=O)c2cccc(S(=O)(=O)N3CCN(C)CC3)c2)cc1	-5.2	x	-3.2	x	x
O=[N+]([O-])c1ccc(-c2c[nH]c(=S)[nH]2)cc1	-10.0	x	64.4*	x	34.1
CC(C)C(NS(=O)(=O)c1cccc2nsnc12)C(=O)N1CCCCC1 (configuration not stated)	-1.6	x	3.2	x	x
Cc1ccc(CNC(=O)CNC(=O)c2ccc(Br)o2)cc1	2.6	x	-19.4	x	x
O=C(Oc1c(Br)cc(C(=S)N2CCOCC2)cc1Br)c1ccc(Cl)cc1	1.7	4.6	66.5*	4.1	9.2
C(=C\c1ccco1)/c1ccc2ccccc2n1	-0.7	x	66.2*	x	9.8
Nc1nc(=S)c2[nH]c(=S)[nH]c2[nH]1	-1.8	x	67.2*	x	20.6
CCN(CC)c1ccc(NC(=O)c2cccc(C)c2)cc1S(=O)(=O)Nc1ccccc1OC	-15.8	-14.0	72.6*	16.1	53.8*	Diaph ctr 10uM=-16.6;Diaph ctr 30uM=-19.4
COc1cc(/C=N/n2cc(-c3ccccc3)[nH]c2=S)cc(OC)c1O	24.1	x	60.7*	x	52.5*	Diaph ctr 10uM=-34.5;Diaph ctr 30uM=-31.2
O=C(Nc1nnc(S(=O)(=O)N2CCOCC2)s1)c1ccccc1	1.7	x	62.7*	x	30.9
[O-]/[N+](=C/c1cccnc1)c1ccc(Br)cc1	2.1	4.5	104.6*	13.7	78.3*	Diaph ctr 10uM=68.2*;Diaph ctr 30uM=33.5
Cc1ccc(S(=O)(=O)N(C)C)cc1NC(=O)c1cc(=O)c2ccccc2o1	-1.5	x	-11.7	x	x
Cc1ccc(/C=C/C(=O)NCc2ccc(S(N)(=O)=O)cc2)o1	-3.5	20.1	67.8*	21.7	58.4*	Diaph ctr 10uM=-18.7;Diaph ctr 30uM=-2.5
O=C(COc1cccc2ccccc12)N/N=C/c1ccccc1OCc1ccc(C(=O)O)cc1	3.7	10.0	76.8*	35.9	44.9
Cc1nc2ccc(Nc3nc4cc(S(=O)(=O)N5CCOCC5)ccc4o3)cc2s1	0.6	4.8	92.7*	41.7	54.3*	Diaph ctr 10uM=18.6;Diaph ctr 30uM=23.6
Cc1ccc(NC(=O)CSCC(=O)Nc2nnc(C)s2)cc1	-0.1	x	7.8	x	x
CC1(C)CC(N=C2C([N+](=O)[O-])=CC=C3C2=NC2(CCCCC2)N3O)CC(C)(C)N1	10.8	x	16.1	x	x
Clc1ccc2nc(-c3ccc(Cl)nc3)[nH]c2c1	11.4	x	110.4*	x	54.8*	Diaph ctr 10uM=71.4*;Diaph ctr 30uM=56.9*
O=C(/C=C/c1ccc(O)cc1)c1ccc(NC2=C(N3CCCCC3)C(=O)c3ccccc3C2=O)cc1	28.5	52.3*	71.2*	36.3	19.1
O=S(=O)(c1cccs1)N1CN(Cc2cccs2)c2nc3ccccc3nc21	10.4	-35.4	68.7*	29.5	35.1
COc1ccc(N2C=C3C(=O)C(C)(OC(=O)CCc4ccccc4)C(=O)C=C3C=C2c2ccc(C#N)cc2)cc1 (configuration not stated)	34.8	x	68.5*	x	4.3
CCNc1nnc(SCC(=O)N2c3ccccc3NC(=O)CC2C)s1 (configuration not stated)	-5.9	x	7.8	x	x
CCOc1ccc(-c2nnc(SCC(=O)O)n2Cc2ccccc2)cc1	0.4	x	-12.3	x	x
O=C(Nc1nc2c(s1)CCCC2)c1ccc(N2C(=O)CCC2=O)cc1	5.2	x	5.9	x	x
O=S(=O)(Nc1c(O)ccc2ccccc12)c1cccc2ccccc12	28.5	x	84.3*	x	44.3
SMILES	HKDC1 inhibitor	G6PDH counter	PfG6PD inh	Diaph inh CS	PfG6PD confirm	others
Cc1nnc(N/N=C/c2ccc(Br)cc2)n1N	7.4	x	56.8	x	x
CCOc1ccccc1C(=O)Nc1ccc(S(=O)(=O)Nc2nccc(C)n2)cc1	-2.8	x	73.2*	x	13.7
CCC(=O)OCOc1ccc(/C=C2/CCC(CN(C)C)C2=O)cc1 (configuration not stated)	2.5	x	84.1*	x	56.3*	Diaph ctr 10uM=-32.7;Diaph ctr 30uM=-23.1
S=c1[nH]cc(-c2ccccc2)[nH]1	-9.1	x	21.0	x	x
CC(Sc1ccccc1)C(=O)N/N=C/c1ccccc1 (configuration not stated)	1.1	x	77.1*	x	41.2
O=S(=O)(c1cccs1)N1CN(Cc2ccccc2)c2nc3ccccc3nc21	3.1	-2.0	39.9	30.7	x
Cc1ccc(-n2c(C)cc(C(=O)CSc3nncs3)c2C)cc1	-9.4	6.7	62.1*	6.2	23.2
CCOc1ccc2c(c1)C(C)=CC(C)(C)N2	13.3	x	89.7*	x	33.0
CCOc1ccc(NC(=O)CSc2ccc(-c3ccccn3)nn2)cc1	-8.2	-29.7	4.8	13.9	x
Cc1csc(NC(=O)Cn2nc(C)c([N+](=O)[O-])c2C)n1	-2.0	-1.2	7.8	6.7	x
Cc1ccc(S(=O)(=O)N(CCCc2c(C)nc(N)[nH]c2=O)Cc2ccc([N+](=O)[O-])cc2)cc1	x	x	61.9*	x	24.7
CCc1c(C)sc(NC(=O)Cn2nc(C)c([N+](=O)[O-])c2C)c1C(N)=O	-3.6	7.2	69.0*	5.1	28.6
Cc1nnc2c(SC(C)C)nc3ccccc3n12	-2.5	x	-11.9	x	x
O=c1[nH]c(=O)c2[nH]c(=S)n(-c3ccccc3)c2[nH]1	-5.9	x	63.8*	x	37.1
Cc1cccc(C(=S)N2CCOCC2)n1	-3.3	x	-6.1	x	x
O=C1OC(c2ccc(O)cc2)(c2ccc(O)cc2)c2ccccc21	1.7	10.2	-48.1	14.6	x
O=C(CC(=O)N/N=C/c1c(F)cccc1Cl)NCc1ccccc1	-1.6	1.1	77.4*	2.0	67.1*	Diaph ctr 10uM=62.4*;Diaph ctr 30uM=51.7*
O=C(NNc1cccc(Cl)n1)Nc1ccc(Cl)cc1	-6.9	13.4	32.7	13.5	x
C/C(=N\Nc1ccc([N+](=O)[O-])cc1)c1ccc(O)cc1	-8.3	-1.2	66.5*	20.4	2.5
CCOc1ccc(C(=O)/C=C/c2cn(CN3CCN(C)CC3)c3ccccc23)cc1	1.8	-5.4	61.6*	17.0	-21.0
Cc1ccc(Cc2c(-c3ccccc3)nc3ccc(Br)cn23)cc1	x	x	30.9	x	x
O=c1nc2n(c3ccccc13)Cc1ccccc1-2	x	3.6	x	10.0	x
OCc1ccccc1SSc1ccccc1CO	-1.3	x	67.2*	x	53.5*	Diaph ctr 10uM=-18.9;Diaph ctr 30uM=13.5
O=C(/C=C/c1cccs1)N1CCN(c2ccc(O)cc2)CC1	-1.9	2.2	64.0*	20.3	36.4

Source: PubChem BioAssay
